The results in this text go back to ChEMBL document CHEMBL1275598, “In vitro activity of ceftaroline against community-associated methicillin-resistant, vancomycin-intermediate, vancomycin-resistant, and daptomycin-nonsusceptible Staphylococcus aureus isolates” (2010).

The structures appear in SMILES notation.

Assay [1] has as its system Staphylococcus aureus. Nature of the assay: Antimicrobial activity against vancomycin resistant Staphylococcus aureus VRS-3 expressing SCCmec type 4 element by microdilution method in presence of 50 mg/L calcium. (In general: Broth dilution looks for growth in wells or tubes with falling amounts of substance.)
In assay [2] the test system is Staphylococcus aureus. Nature of the assay: Antimicrobial activity against vancomycin resistant Staphylococcus aureus VRS-5 expressing SCCmec type 2 element by microdilution method in presence of 50 mg/L calcium.
Assay [3] concerns Staphylococcus aureus. Nature of the assay: Antimicrobial activity against vancomycin resistant Staphylococcus aureus VRS-7 expressing SCCmec element by microdilution method in presence of 50 mg/L calcium. It counts as functional. The gist of the method:
(§1)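 Broth microdilution per CLSI in cation-adjusted Mueller-Hinton broth supplemented with calcium to 50 mg/liter final. Antibiotic powders were reconstituted per CLSI. The MIC was read visually as the lowest drug concentration with no visible growth. S. aureus ATCC 29213 and E. faecalis ATCC 29212 served as control strains.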

Assay [4] concerns Staphylococcus aureus. The assay can be described thus: Antimicrobial activity against community-acquired methicillin-resistant Staphylococcus aureus assessed as susceptible isolates by microdilution method in presence of 50 mg/L calcium. Type of assay: functional. The essentials: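 Daptomycin MICs by CLSI broth microdilution in cation-adjusted Mueller-Hinton broth with calcium added to a final 50 mg/liter, read visually. Percentage susceptible among 92 CA-MRSA isolates assigned by CLSI breakpoints.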

Assay [5] relates to Staphylococcus aureus. The assay can be described thus: Bactericidal activity against vancomycin-resistant Staphylococcus aureus assessed as antibiotic concentration that reduced the number of viable cells by =>99.9% by colony count method in presence of 50 mg/L calcium. It counts as functional. The essentials: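 MBC per CLSI following microdilution in cation-adjusted Mueller-Hinton broth with calcium added to 50 mg/liter final. Defined as the concentration giving ≥99.9% reduction in viable cells, judged from colony counts of the growth control well against Pearson rejection-value tables.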

Assay [6] relates to Staphylococcus aureus. Nature of the assay: Antimicrobial activity against vancomycin-intermediate Staphylococcus aureus assessed as susceptible isolates by microdilution method in presence of 50 mg/L calcium. It counts as functional. The gist of the method: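 Broth microdilution MIC per CLSI in cation-adjusted Mueller-Hinton broth, with calcium added to a final 50 mg/liter for daptomycin testing. MIC is the lowest drug concentration with no visible growth, read by eye. Percent susceptible was assigned from CLSI breakpoints. S. aureus ATCC 29213 and E. faecalis ATCC 29212 served as control strains.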

The subject of assay [7] is Staphylococcus aureus. The assay can be described thus: Antimicrobial activity against vancomycin-resistant Staphylococcus aureus by microdilution method in presence of 50 mg/L calcium. Type of assay: functional. The gist of the method: as §1
For assay [8], the system named is Staphylococcus aureus. The assay can be described thus: Antimicrobial activity against vancomycin intermediate Staphylococcus aureus NRS-18 expressing SCCmec type 2 element by microdilution method in presence of 50 mg/L calcium. It counts as functional. The gist of the method: (§2)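 Daptomycin MIC by CLSI broth microdilution in cation-adjusted Mueller-Hinton broth, supplemented with calcium to a final 50 mg/liter. Read visually as the lowest concentration with no visible growth. ATCC 29213 and E. faecalis ATCC 29212 served as controls. CA-MRSA and DNSSA isolates came from patients at the study hospital; VISA isolates came from NARSA.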

The subject of assay [9] is Staphylococcus aureus. The assay can be described thus: Antimicrobial activity against vancomycin intermediate Staphylococcus aureus NRS-22 expressing SCCmec type 2 element by microdilution method in presence of 50 mg/L calcium. Type of assay: functional. The gist of the method:
as §2

For assay [10], the system named is Staphylococcus aureus. Nature of the assay: Antimicrobial activity against vancomycin intermediate Staphylococcus aureus NRS-402 expressing SCCmec type 2 element by microdilution method in presence of 50 mg/L calcium. Type of assay: functional. The essentials:
as §2

Assay [11] deals with Staphylococcus aureus. Nature of the assay: Antimicrobial activity against vancomycin intermediate Staphylococcus aureus NRS-403 expressing SCCmec type 2 element by microdilution method in presence of 50 mg/L calcium. Type of assay: functional. The gist of the method: as §2

Usually MIC stands for the smallest concentration in the dilution series that meets the test's criterion for growth inhibition. What is called MBC is the smallest concentration meeting the test's criterion for killing. Usually MIC50 stands for the lowest concentration that inhibits either 50% of growth or 50% of the strains tested, depending on the study. Broadly, the MIC90 is the lowest concentration that inhibits either 90% of growth or 90% of the strains tested, depending on the study. Consider `CCCCCCCCCC(=O)N[C@@H](Cc1c[nH]c2ccccc12)C(=O)N[C@H](CC(N)=O)C(=O)N[C@@H](CC(=O)O)C(=O)N[C@@H]1C(=O)NCC(=O)N[C@@H](CCCN)C(=O)N[C@@H](CC(=O)O)C(=O)N[C@H](C)C(=O)N[C@@H](CC(=O)O)C(=O)NCC(=O)N[C@H](CO)C(=O)N[C@@H]([C@H](C)CC(=O)O)C(=O)N[C@@H](CC(=O)c2ccccc2N)C(=O)O[C@@H]1C`, for which the minimal inhibitory concentration (MIC) with Staphylococcus aureus [1] is 0.5 µg/mL; with Staphylococcus aureus [2], 0.5 µg/mL; in the assay with Staphylococcus aureus [3] it was 1 µg/mL; in the assay on Staphylococcus aureus [7] it was 0.5 µg/mL; with Staphylococcus aureus [8], 1 µg/mL; with Staphylococcus aureus [9] it was 2 µg/mL. Besides, the results for the MIC with Staphylococcus aureus [10] and in the assay with Staphylococcus aureus [11] were 8 µg/mL and 2 µg/mL, respectively. Further, the Activity is 100% in the assay with Staphylococcus aureus [4] and 35% in the assay on Staphylococcus aureus [6]. Also, the MBC50 in the assay with Staphylococcus aureus [5] came out at 1 µg/mL. The MBC90 with Staphylococcus aureus [5] came out at 1 µg/mL. Further, in the assay on Staphylococcus aureus [5] (Staphylococcus aureus), the MBC was 0.5 µg/mL. In the assay with Staphylococcus aureus [7], the MIC50 turned out to be 0.5 µg/mL. For the same compound, the MIC90 with Staphylococcus aureus [7] was 1 µg/mL.
